Bioassay records deposited in PubChem BioAssay by Broad Institute.
Only a sample is shown.
A1 apoptosis 2: compounds inhibiting A1, read as caspase activation; MEF A1-2A-BIM cells, caspase-Glo luminescence, 3 h; percent of clofoctol response, DMSO zero; caspase activation, % (no concentration beside the values); 24,000 tested, under 10 active; in the data active = caspase activation above about 5.9%
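system = A1-2A-BIM-expressing MEF cells | quantity = 2500 MEF cells/well | dosing = 50 nL compound per well, pinned | schedule = overnight cell settling, then 3 h compound exposure, 37 °C | signal = luminescence from DEVD-luciferin Caspase-Glo reagent, 1:1 in 50 mM HEPES, 1 h RT | read-out = Caspase-3/7 activation, seen as rise in luminescence signal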
An asterisk follows results filed as active.

Results for CC(/C=C/C(=O)NO)=C\c1cccc(OCc2ccc(COc3ccc4ccncc4c3)cc2)c1 ?
A1 apoptosis 2: 0

Results for COCC1=C2[C@@H](c3ccccc3)OB(O)C[C@@H]2[C@@H]2C(=O)N(C)C(=O)[C@@H]2C1 ?
A1 apoptosis 2: 0

How did COC(=O)CCCCCCC(=O)N/N=C/c1ccc(OC)c(O)c1 do in these assays?
A1 apoptosis 2: -1

What do the screens show for `O=C(N/N=C/c1cccc(Br)c1)c1ccccn1`?
A1 apoptosis 2: -3

Results for CCN(CC)c1ccc(/C=N/NC(=O)CCCCCCC(=O)Nc2ccccc2O)c(O)c1 ?
A1 apoptosis 2: 0

What do the screens show for `O=C(N/N=C/c1ccc(O)c(O)c1O)c1ccccc1O`?
A1 apoptosis 2: -5

How did C=CCNC(=O)[C@H]1[C@@H]2C(=O)O[C@@H](c3ccccc3)[C@@H](c3ccccc3)N2[C@@H](c2ccccc2OCCO)[C@]12C(=O)Nc1ccccc12 do in these assays?
A1 apoptosis 2: -1

Results for C=CCN1C(=O)[C@@]2(O[C@@H](CCn3cc(CCO)nn3)[C@H]([Si](C)(C)c3ccc(OC)cc3)[C@H]2C)c2ccccc21 ?
A1 apoptosis 2: -1

Results for C#CCN([C@H](/C=C/C1CC1)[C@@H](O)Cc1ccccc1)[C@@H](Cc1ccc(N=[N+]=[N-])cc1)C(=O)OC ?
A1 apoptosis 2: 0

How did O=C(N/N=C/c1cc(Br)cs1)c1ccccn1 do in these assays?
A1 apoptosis 2: -10

How did COc1ccc([Si](C)(C)[C@H]2[C@H](CCO)O[C@@]3(C(=O)N(c4ccccc4)c4ccccc43)[C@@H]2C)cc1 do in these assays?
A1 apoptosis 2: -1

What do the screens show for `CN(C)CCCOc1ccc(/C=N/NC(=O)c2ccc(C(=O)NO)cc2)cc1`?
A1 apoptosis 2: 0

How did C=CCN1C(=S)N[C@@H]2c3ccccc3O[C@@]1(C)[C@@H]2CO do in these assays?
A1 apoptosis 2: 1

How did COCCOC(=O)N1C(=O)[C@@]2(c3cc(C#CC4(O)CCCCCC4)ccc31)[C@H](C(N)=O)[C@H]1C(=O)O[C@H](c3ccccc3)[C@H](c3ccccc3)N1[C@@H]2c1ccc(OCCO)cc1 do in these assays?
A1 apoptosis 2: -1

How did O=C(NO)c1cccc(C(=O)N/N=C/c2ccc3c(c2)CCO3)c1 do in these assays?
A1 apoptosis 2: -1

Results for CC(/C=C/C(=O)NO)=C\c1ccccc1OC[C@@H]1[C@H]2C[C@H]3c4[nH]c5ccccc5c4CCN3C[C@@H]2CC[C@@H]1O ?
A1 apoptosis 2: 2
